This is an account of results in ChEMBL document CHEMBL4414643, “Pharmacokinetics of Phytocannabinoid Acids and Anticonvulsant Effect of Cannabidiolic Acid in a Mouse Model of Dravet Syndrome” (J Nat Prod, 2019).

Data set [1] can be described thus: Drug metabolism in plasma of anesthetized C57BL/6J mouse assessed as decrease in decarboxylation of parent compound at 5 mg/kg, ip by LC-MS/MS analysis. It is filed as ADME, organism-based. The following applies: in vivo. In outline:
(§1)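 Mice aged 21-28 days postnatal received one i.p. dose (10 mL/kg), and plasma and brain were sampled at 15–240 min. Decarboxylated neutral cannabinoids were measured by LC-MS/MS against known standards, alongside the parent acid.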

The nature of data set [2]: Cmax in anesthetized C57BL/6J mouse plasma at 5 mg/kg, ip administered as single dose measured upto 240 mins by LC-MS/MS analysis. It is filed as ADME, organism-based. Further details: dose 5 mg/kg, route intraperitoneal. The method, boiled down:
(§2)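 Male and female mice (C57BL/6J or C57BL/6J x 129 F1), postnatal days 21-28, single i.p. injection at 10 mL/kg in vegetable oil or ethanol–Tween 80–saline (1:1:18). Blood taken by cardiac puncture under isoflurane at time points 15–240 min. Plasma and PBS brain homogenate extracted with ice-cold acetonitrile, diazepam internal standard, quantified by LC-MS/MS. Mean concentrations per time point (n = 3-5); noncompartmental analysis.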

Data set [3] in a line: Dissociation constant, pKa of compound. It is filed as physicochemical.
Data set [4] can be described thus: Cmax in anesthetized C57BL/6J mouse brain at 5 mg/kg, ip administered as single dose measured upto 240 mins by LC-MS/MS analysis. Further details: dose 5 mg/kg, route intraperitoneal. It is filed as ADME, organism-based. The method, boiled down:
as §2

A short description of data set [5]: Partition coefficient, log P of compound. As to conditions: octanol/water. It is filed as physicochemical.
Data set [6] can be described thus: Drug metabolism in brain of anesthetized C57BL/6J mouse assessed as decrease in decarboxylation of parent compound at 5 mg/kg, ip by LC-MS/MS analysis. It is filed as ADME, organism-based. The following applies: in vivo. The method, boiled down:
as §1

A short description of data set [7]: AUC in anesthetized C57BL/6J mouse plasma at 5 mg/kg, ip administered as single dose measured upto 240 mins by LC-MS/MS analysis. It is filed as ADME, organism-based. On the set-up: dose 5 mg/kg, time < 4 hr, route intraperitoneal. The method, boiled down:
as §2

The nature of data set [8]: Tmax in anesthetized C57BL/6J mouse brain at 5 mg/kg, ip administered as single dose measured upto 240 mins by LC-MS/MS analysis. It is filed as ADME, organism-based. In outline:
as §2

A short description of data set [9]: AUC in anesthetized C57BL/6J mouse brain at 5 mg/kg, ip administered as single dose measured upto 240 mins by LC-MS/MS analysis. It is filed as ADME, organism-based. On the set-up: time < 4 hr, dose 5 mg/kg, route intraperitoneal. In outline: as §2
Data set [10] is described as follows: Half life in anesthetized C57BL/6J mouse brain at 5 mg/kg, ip administered as single dose measured upto 240 mins by LC-MS/MS analysis. It is filed as ADME, organism-based. In outline:
as §2

Data set [11] is described as follows: Tmax in anesthetized C57BL/6J mouse plasma at 5 mg/kg, ip administered as single dose measured upto 240 mins by LC-MS/MS analysis. It is filed as ADME, organism-based. In outline:
as §2

The nature of data set [12]: Half life in anesthetized C57BL/6J mouse plasma at 5 mg/kg, ip administered as single dose measured upto 240 mins by LC-MS/MS analysis. It is filed as ADME, organism-based. In outline:
as §2

The nature of data set [13]: Ratio of drug level in anesthetized C57BL/6J mouse brain to plasma at 5 mg/kg, ip administered as single dose measured upto 240 mins by LC-MS/MS analysis. It is filed as ADME, organism-based. The following applies: read-out: BPR. In outline: as §2
Data set [14] is described as follows: Half life in anesthetized C57BL/6J mouse plasma at 10 mg/kg, ip administered as single dose measured upto 240 mins by LC-MS/MS analysis. It is filed as ADME, organism-based. In outline: as §2
Data set [15] in a line: AUC in anesthetized C57BL/6J mouse plasma at 10 mg/kg, ip administered as single dose measured upto 240 mins by LC-MS/MS analysis. It is filed as ADME, organism-based. Further details: time < 4 hr, dose 10 mg/kg, route intraperitoneal. The method, boiled down:
as §2

A short description of data set [16]: Drug metabolism in brain of anesthetized C57BL/6J mouse at 10 mg/kg, ip by LC-MS/MS analysis. It is filed as ADME, organism-based. As to conditions: in vivo. The method, boiled down:
as §1

The nature of data set [17]: Cmax in anesthetized C57BL/6J mouse plasma at 10 mg/kg, ip administered as single dose measured upto 240 mins by LC-MS/MS analysis. It is filed as ADME, organism-based. On the set-up: dose 10 mg/kg, route intraperitoneal. In outline:
as §2

Data set [18] is described as follows: Tmax in anesthetized C57BL/6J mouse brain at 10 mg/kg, ip administered as single dose measured upto 240 mins by LC-MS/MS analysis. It is filed as ADME, organism-based. The method, boiled down: as §2
Data set [19] is described as follows: Ratio of drug level in anesthetized C57BL/6J mouse brain to plasma at 10 mg/kg, ip administered as single dose measured upto 240 mins by LC-MS/MS analysis. It is filed as ADME, organism-based. As to conditions: read-out: BPR. The method, boiled down:
as §2

Data set [20] can be described thus: Tmax in anesthetized C57BL/6J mouse plasma at 10 mg/kg, ip administered as single dose measured upto 240 mins by LC-MS/MS analysis. It is filed as ADME, organism-based. In outline: as §2
A short description of data set [21]: Half life in anesthetized C57BL/6J mouse brain at 10 mg/kg, ip administered as single dose measured upto 240 mins by LC-MS/MS analysis. It is filed as ADME, organism-based. The method, boiled down:
as §2

Data set [22] is described as follows: Cmax in anesthetized C57BL/6J mouse brain at 10 mg/kg, ip administered as single dose measured upto 240 mins by LC-MS/MS analysis. As to conditions: in vivo, 4 h. It is filed as ADME, organism-based. On the set-up: dose 10 mg/kg, route intraperitoneal. In outline: as §2
Data set [23] can be described thus: Drug uptake in plasma of anesthetized C57BL/6J mouse at 10 mg/kg, ip by LC-MS/MS analysis. As to conditions: in vivo. It is filed as ADME, organism-based. In outline:
as §1

A short description of data set [24]: Drug uptake in plasma of anesthetized C57BL/6J mouse assessed as purity of compound at 10 mg/kg, ip by LC-MS/MS analysis. It is filed as ADME, organism-based. As to conditions: in vivo. The method, boiled down: as §1

SMILES strings stand for the structures.

The pKa is the negative logarithm of the acid dissociation constant. As usually defined, the logP is the decadic logarithm of the partition coefficient of the neutral form, usually between octanol and water. Read a high logP as a more lipophilic compound. A word on the AUC: it is the area under the concentration-time curve, a measure of exposure. A high value points to high exposure. One may read the Tmax as the time from dosing to the highest level. By half-life is commonly meant the time needed for the level to fall by half in the phase considered. As to `C=C(C)[C@@H]1CCC(C)=C[C@H]1c1c(O)cc(CCC)c(C(=O)O)c1O`, the Drug metabolism entry in data set [1] and in [6] was “Metabolite_Notdetected” each time. Moreover, the Cmax in [2] is 21000 ng/mL; in data set [4] (C57BL/6J, brain, read-out: Cmax) it was 800 ng/mL. Besides, the pKa in [3] worked out at 2.91. The logP in data set [5] turned out to be 5.94. The AUC at 4 h in data set [7] was 24800 ng·h/mL; in data set [9], 550 ng·h/mL. Moreover, the time of peak concentration (Tmax) in data set [8] was 30 min; in data set [11], 15 min. Further, the half-life came to 19 min in data set [10] and 49 min in data set [12]. In addition, the Kp at 4 h in [13] came out at 0.02.

Turning to `CCCc1cc(O)c(C/C=C(\C)CCC=C(C)C)c(O)c1C(=O)O`, the results for the half-life in data set [14] and in data set [21] were 204 min and 29 min, respectively. The molecule further showed an AUC at 4 h in [15] of 199 µg·h/mL. In addition, the pKa in data set [3] was 2.92. In data set [16], the Drug metabolism result is “Metabolite_Notdetected”. Besides, the Cmax was 34400 ng/mL in data set [17] and 3.8 ng/mg in data set [22]. For the same molecule, the time to peak (Tmax) is 1.5 h in [18] and 15 min in data set [20]. Also, in [19], the Kp at 4 h worked out at 0.04. The molecule further gave a logP in data set [5] of 6.46. The Drug uptake was determined as 0.2% in data set [23] and 97% in data set [24].

With `CCCCCc1cc2c(c(O)c1C(=O)O)C=CC(C)(CCC=C(C)C)O2` (stereo not given), the Drug metabolism entry in [1] and in [6] was “Metabolite_Notdetected” throughout. For the same molecule, the Cmax in data set [2] was 3300 ng/mL; in data set [4] (in vivo, 4 h, BLD = below limit of detection), “Bld”. This molecule also came in with a pKa in data set [3] of 2.87. The log partition coefficient (logP) in [5] was determined as 6.91. Further, in data set [7], the AUC at 4 h was 2880 ng·h/mL. Further, in data set [11], the Tmax was 30 min. Moreover, the half-life in [12] worked out at 24 min.
